From ChEMBL document CHEMBL4325852, “Design, synthesis, and discovery of ocotillol-type amide derivatives as orally available modulators of P-glycoprotein-mediated multidrug resistance” (Eur J Med Chem, 2019)

How the values were obtained:
Assay type in all cases: cell-based
[1] = Cytotoxicity against human KBV cells assessed as cell survival at 10 uM after 72 hrs by MTT assay relative to control; settings: read-out: Survival
Procedure, shortened: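 KBV (Pgp-overexpressing MDR line) grown in DMEM/10% FCS, kept in 10 nM paclitaxel; seeded, compound (DMSO stock) added next day, 72 h; MTT 2 h, formazan in DMSO, A570 gives survival vs DMSO solvent control; n = 1-3 independent experiments, mean ± SD.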

[2] = biological target: T1, ATP-dependent translocase ABCB1 (Homo sapiens, UniProt P08183); assay: Reversal of P-gp-mediated multidrug resistance in human KBV cells assessed as potentiation of paclitaxel-induced cytotoxicity by measuring cell survival at 10 uM after 72 hrs by MTT assay (reference value: 104 +/- 8%)
[3] = biological target: T1, ATP-dependent translocase ABCB1; assay: Reversal of P-gp-mediated multidrug resistance in human KBV cells assessed as potentiation of paclitaxel-induced cytotoxicity by measuring cell survival at 5 uM after 72 hrs by MTT assay (reference value: 104 +/- 8%)

T1 sequence (P08183 whole entry): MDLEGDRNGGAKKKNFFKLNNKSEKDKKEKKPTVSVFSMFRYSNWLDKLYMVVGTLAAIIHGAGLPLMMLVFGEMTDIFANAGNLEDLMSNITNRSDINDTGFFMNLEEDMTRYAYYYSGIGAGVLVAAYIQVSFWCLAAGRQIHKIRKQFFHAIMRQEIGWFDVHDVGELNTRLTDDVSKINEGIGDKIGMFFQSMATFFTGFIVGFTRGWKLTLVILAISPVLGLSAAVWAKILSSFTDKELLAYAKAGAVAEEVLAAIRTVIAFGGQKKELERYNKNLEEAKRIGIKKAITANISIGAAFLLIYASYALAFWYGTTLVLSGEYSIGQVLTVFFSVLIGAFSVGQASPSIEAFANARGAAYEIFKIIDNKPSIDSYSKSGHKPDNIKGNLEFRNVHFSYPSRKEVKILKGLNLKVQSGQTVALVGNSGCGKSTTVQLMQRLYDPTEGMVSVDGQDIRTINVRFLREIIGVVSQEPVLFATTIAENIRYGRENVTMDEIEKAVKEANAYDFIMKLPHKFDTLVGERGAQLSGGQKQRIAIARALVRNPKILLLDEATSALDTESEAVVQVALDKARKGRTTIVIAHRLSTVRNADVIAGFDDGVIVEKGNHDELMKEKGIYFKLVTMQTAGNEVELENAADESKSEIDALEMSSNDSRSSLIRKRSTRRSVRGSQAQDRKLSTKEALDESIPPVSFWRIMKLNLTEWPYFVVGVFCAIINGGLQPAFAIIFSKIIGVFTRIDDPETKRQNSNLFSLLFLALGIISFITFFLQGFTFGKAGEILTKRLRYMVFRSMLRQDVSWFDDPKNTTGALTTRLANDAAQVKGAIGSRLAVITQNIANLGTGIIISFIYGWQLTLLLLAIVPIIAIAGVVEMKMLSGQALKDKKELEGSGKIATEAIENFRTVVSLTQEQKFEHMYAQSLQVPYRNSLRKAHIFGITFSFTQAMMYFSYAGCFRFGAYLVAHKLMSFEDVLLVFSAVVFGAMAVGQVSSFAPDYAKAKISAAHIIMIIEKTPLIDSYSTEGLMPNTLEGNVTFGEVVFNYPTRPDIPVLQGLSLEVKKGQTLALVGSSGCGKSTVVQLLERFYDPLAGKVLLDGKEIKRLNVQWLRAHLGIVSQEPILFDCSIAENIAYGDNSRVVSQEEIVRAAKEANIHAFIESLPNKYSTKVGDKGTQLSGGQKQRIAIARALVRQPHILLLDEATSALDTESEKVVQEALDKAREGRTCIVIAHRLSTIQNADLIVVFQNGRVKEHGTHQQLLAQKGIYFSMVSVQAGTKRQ

SMILES | viability at 72 h, 10 µM [1] | Survival [2] | Survival [3]
CC(C)(C)OC(=O)Nc1ccc(C(=O)N[C@H]2CC[C@]3(C)[C@H]4C[C@@H](O)[C@@H]5[C@@H]([C@]6(C)CC[C@H](C(C)(C)O)O6)CC[C@@]5(C)[C@]4(C)CC[C@H]3C2(C)C)cc1 | 77% | 46% | 54%
CC(C)(C)OC(=O)NCCCCCCCC(=O)N[C@H]1CC[C@]2(C)[C@H]3C[C@@H](O)[C@@H]4[C@@H]([C@]5(C)CC[C@H](C(C)(C)O)O5)CC[C@@]4(C)[C@]3(C)CC[C@H]2C1(C)C | 106% | 39% | 54%
CC(C)(O)[C@H]1CC[C@@](C)([C@H]2CC[C@]3(C)[C@@H]2[C@H](O)C[C@@H]2[C@@]4(C)CC[C@H](NC(=O)CN)C(C)(C)[C@@H]4CC[C@]23C)O1 | 103% | 49% | 99%
CCCCCC(=O)N[C@H]1CC[C@]2(C)[C@H]3C[C@@H](O)[C@@H]4[C@@H]([C@]5(C)CC[C@H](C(C)(C)O)O5)CC[C@@]4(C)[C@]3(C)CC[C@H]2C1(C)C | 101% | 43% | 69%
CC(C)(O)[C@H]1CC[C@@](C)([C@H]2CC[C@]3(C)[C@@H]2[C@H](O)C[C@@H]2[C@@]4(C)CC[C@H](O)C(C)(C)[C@@H]4CC[C@]23C)O1 | 94% | 95% | –
CC(C)(C)OC(=O)NCC(=O)N[C@H]1CC[C@]2(C)[C@H]3C[C@@H](O)[C@@H]4[C@@H]([C@]5(C)CC[C@H](C(C)(C)O)O5)CC[C@@]4(C)[C@]3(C)CC[C@H]2C1(C)C | 95% | 42% | 48%
CC(C)(O)[C@H]1CC[C@@](C)([C@H]2CC[C@]3(C)[C@@H]2[C@H](O)C[C@@H]2[C@@]4(C)CC[C@H](NC(=O)CCCCCN)C(C)(C)[C@@H]4CC[C@]23C)O1 | 86% | 91% | 91%
CC(C)(C)OC(=O)NCCCC(=O)N[C@H]1CC[C@]2(C)[C@H]3C[C@@H](O)[C@@H]4[C@@H]([C@]5(C)CC[C@@H](C(C)(C)O)O5)CC[C@@]4(C)[C@]3(C)CC[C@H]2C1(C)C | 94% | 44% | 90%
CC(C)(O)[C@@H]1CC[C@@](C)([C@H]2CC[C@]3(C)[C@@H]2[C@H](O)C[C@@H]2[C@@]4(C)CC[C@H](NC(=O)c5ccccc5O)C(C)(C)[C@@H]4CC[C@]23C)O1 | 96% | 36% | 61%
CC(C)(O)[C@H]1CC[C@@](C)([C@H]2CC[C@]3(C)[C@@H]2[C@H](O)C[C@@H]2[C@@]4(C)CC[C@H](NC(=O)CCCCCCCN)C(C)(C)[C@@H]4CC[C@]23C)O1 | 80% | 38% | 84%
CCCCCC(=O)N[C@H]1CC[C@]2(C)[C@H]3C[C@@H](O)[C@@H]4[C@@H]([C@]5(C)CC[C@@H](C(C)(C)O)O5)CC[C@@]4(C)[C@]3(C)CC[C@H]2C1(C)C | 98% | 44% | 78%
CC(C)(O)[C@H]1CC[C@@](C)([C@H]2CC[C@]3(C)[C@@H]2[C@H](O)C[C@@H]2[C@@]4(C)CC[C@H](NC(=O)c5cccnc5)C(C)(C)[C@@H]4CC[C@]23C)O1 | 87% | 49% | 55%
CC(C)(O)[C@H]1CC[C@@](C)([C@H]2CC[C@]3(C)[C@@H]2[C@H](O)C[C@@H]2[C@@]4(C)CC[C@H](NC(=O)c5ccc(N)cc5)C(C)(C)[C@@H]4CC[C@]23C)O1 | 75% | 47% | 77%
CC(C)(O)[C@H]1CC[C@@](C)([C@H]2CC[C@]3(C)[C@@H]2[C@H](O)C[C@@H]2[C@@]4(C)CC[C@H](NC(=O)c5ccccc5)C(C)(C)[C@@H]4CC[C@]23C)O1 | 101% | 39% | 59%
CC(C)(O)[C@@H]1CC[C@@](C)([C@H]2CC[C@]3(C)[C@@H]2[C@H](O)C[C@@H]2[C@@]4(C)CC[C@H](NC(=O)CCCCCN)C(C)(C)[C@@H]4CC[C@]23C)O1 | 79% | 101% | 105%
CC(C)(O)[C@@H]1CC[C@@](C)([C@H]2CC[C@]3(C)[C@@H]2[C@H](O)C[C@@H]2[C@@]4(C)CC[C@H](O)C(C)(C)[C@@H]4CC[C@]23C)O1 | 111% | 104% | –

SMILES | viability at 72 h, 10 µM [1] | Survival [2] | Survival [3]
CC(C)(O)[C@H]1CC[C@@](C)([C@H]2CC[C@]3(C)[C@@H]2[C@H](O)C[C@@H]2[C@@]4(C)CC[C@H](NC(=O)CCCN)C(C)(C)[C@@H]4CC[C@]23C)O1 | 77% | 85% | 100%
CC(C)(C)OC(=O)NCCCCCCCC(=O)N[C@H]1CC[C@]2(C)[C@H]3C[C@@H](O)[C@@H]4[C@@H]([C@]5(C)CC[C@@H](C(C)(C)O)O5)CC[C@@]4(C)[C@]3(C)CC[C@H]2C1(C)C | 111% | 41% | 54%
CCCC(=O)N[C@H]1CC[C@]2(C)[C@H]3C[C@@H](O)[C@@H]4[C@@H]([C@]5(C)CC[C@H](C(C)(C)O)O5)CC[C@@]4(C)[C@]3(C)CC[C@H]2C1(C)C | 103% | 55% | 89%
CC(C)(C)OC(=O)NCCCC(=O)N[C@H]1CC[C@]2(C)[C@H]3C[C@@H](O)[C@@H]4[C@@H]([C@]5(C)CC[C@H](C(C)(C)O)O5)CC[C@@]4(C)[C@]3(C)CC[C@H]2C1(C)C | 67% | 34% | 48%
CC(C)(O)[C@H]1CC[C@@](C)([C@H]2CC[C@]3(C)[C@@H]2[C@H](O)C[C@@H]2[C@@]4(C)CC[C@H](NC(=O)c5ccccc5O)C(C)(C)[C@@H]4CC[C@]23C)O1 | 100% | 40% | 51%
CC(C)(C)OC(=O)NCC(=O)N[C@H]1CC[C@]2(C)[C@H]3C[C@@H](O)[C@@H]4[C@@H]([C@]5(C)CC[C@@H](C(C)(C)O)O5)CC[C@@]4(C)[C@]3(C)CC[C@H]2C1(C)C | 96% | 42% | 61%
CC(C)(O)[C@@H]1CC[C@@](C)([C@H]2CC[C@]3(C)[C@@H]2[C@H](O)C[C@@H]2[C@@]4(C)CC[C@H](NC(=O)CCCCCCCN)C(C)(C)[C@@H]4CC[C@]23C)O1 | 118% | 76% | 118%
CC(C)(O)[C@@H]1CC[C@@](C)([C@H]2CC[C@]3(C)[C@@H]2[C@H](O)C[C@@H]2[C@@]4(C)CC[C@H](NC(=O)c5cccnc5)C(C)(C)[C@@H]4CC[C@]23C)O1 | 91% | 61% | 115%
CC(C)(O)[C@@H]1CC[C@@](C)([C@H]2CC[C@]3(C)[C@@H]2[C@H](O)C[C@@H]2[C@@]4(C)CC[C@H](NC(=O)CN)C(C)(C)[C@@H]4CC[C@]23C)O1 | 90% | 115% | 98%
CC(C)(O)[C@H]1CC[C@@](C)([C@H]2CC[C@]3(C)[C@@H]2[C@H](O)C[C@@H]2[C@@]4(C)CC[C@H](NC(=O)c5ccccc5C(=O)O)C(C)(C)[C@@H]4CC[C@]23C)O1 | 105% | 85% | 96%
CC(C)(O)[C@@H]1CC[C@@](C)([C@H]2CC[C@]3(C)[C@@H]2[C@H](O)C[C@@H]2[C@@]4(C)CC[C@H](NC(=O)c5ccccc5)C(C)(C)[C@@H]4CC[C@]23C)O1 | 116% | 48% | 90%
CCCCCCCC(=O)N[C@H]1CC[C@]2(C)[C@H]3C[C@@H](O)[C@@H]4[C@@H]([C@]5(C)CC[C@H](C(C)(C)O)O5)CC[C@@]4(C)[C@]3(C)CC[C@H]2C1(C)C | 70% | 39% | 56%
CC(C)(C)OC(=O)NCCCCCC(=O)N[C@H]1CC[C@]2(C)[C@H]3C[C@@H](O)[C@@H]4[C@@H]([C@]5(C)CC[C@@H](C(C)(C)O)O5)CC[C@@]4(C)[C@]3(C)CC[C@H]2C1(C)C | 79% | 40% | 65%
CC(C)(O)[C@@H]1CC[C@@](C)([C@H]2CC[C@]3(C)[C@@H]2[C@H](O)C[C@@H]2[C@@]4(C)CC[C@H](NC(=O)CCCN)C(C)(C)[C@@H]4CC[C@]23C)O1 | 105% | 102% | 111%
CC(C)(O)[C@@H]1CC[C@@](C)([C@H]2CC[C@]3(C)[C@@H]2[C@H](O)C[C@@H]2[C@@]4(C)CC[C@H](N)C(C)(C)[C@@H]4CC[C@]23C)O1 | 91% | 88% | 102%
